Compounds with a hit are over-represented: about 4.6% of the library has one in this group of screens.
CHO parental Ca: counter-screen: ATP calcium response change in parental CHO cells; parental CHO-K1, ATP-induced calcium, Fluo-8 fluorescence; inhibition, % at 5.6 µM; actives 0.63% (n = 330,000);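 active = inhibition above that plate's mean sample inhibition plus 3 SD, cut at about 26% in these data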
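Material: parental CHO cells / Compound: single nominal dose of 5.6 µM per compound / Signal: Fluo-8 fluorescence / Replicates: singlicate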
TAAR1 antag: human TAAR1 antagonism; inhibition, % at 3 µM; CHO RD-HGA16 TAAR1, Fluo-8 calcium fluorescence, antagonist; actives 1.5% (n = 360,000);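 active = inhibition above a per-plate cutoff, the mean inhibition of test compounds on that plate plus 3 SD, cut at about 49% in these data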
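Test system: hTAAR1-expressing CHO RD-HGA16 cells, Gα16-coupled; Probe or stimulus: EC80 β-phenethylamine stimulus; Compound dosing: single nominal final test compound concentration of 3 µM; Timing: 140 s kinetic read after compound, 140 s after agonist; Signal: Fluo-8 calcium-sensitive fluorescence; Measure: % inhibition of agonist calcium response; Controls: DMSO and EC80 PEA controls.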
TAAR1 ag: agonists of human TAAR1; CHO RD-HGA16 TAAR1, Fluo-8 calcium fluorescence; vehicle wells 0%, saturating PEA agonist 100%; activation, % at 3 µM; actives 0.99% (n = 360,000); AID 624467;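 active = activation above the mean activation of all test compounds in the run plus 3 SD, cut at about 38% in these data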
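Test system: RD-HGA16 (CHO) cells co-expressing Gα16 and hTAAR1 / Benchmarks: DMSO vehicle as 0%, PEA at EC100 as 100% / Repeats: no replicates (n 1) / Measure: % activation from peak over basal fluorescence ratio, DMSO-to-PEA scaled / Timing: 17-24 h plating, Fluo-8 75 min 37 °C, 30 min RT / Technique: kinetic Fluo-8 calcium fluorescence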
OX1R antag-1: antagonists of human orexin 1 receptor (OX1R) | actives 1.8% (n = 330,000) | inhibition, % at 6.6 µM | OX1R-expressing cells, FRET antagonist read-out | O43613 | AID 485270; in the data active = inhibition mostly above about 38%, no sharp cut-off; inactive = mostly below about 40%
Target sequence (O43613 whole entry, looked up): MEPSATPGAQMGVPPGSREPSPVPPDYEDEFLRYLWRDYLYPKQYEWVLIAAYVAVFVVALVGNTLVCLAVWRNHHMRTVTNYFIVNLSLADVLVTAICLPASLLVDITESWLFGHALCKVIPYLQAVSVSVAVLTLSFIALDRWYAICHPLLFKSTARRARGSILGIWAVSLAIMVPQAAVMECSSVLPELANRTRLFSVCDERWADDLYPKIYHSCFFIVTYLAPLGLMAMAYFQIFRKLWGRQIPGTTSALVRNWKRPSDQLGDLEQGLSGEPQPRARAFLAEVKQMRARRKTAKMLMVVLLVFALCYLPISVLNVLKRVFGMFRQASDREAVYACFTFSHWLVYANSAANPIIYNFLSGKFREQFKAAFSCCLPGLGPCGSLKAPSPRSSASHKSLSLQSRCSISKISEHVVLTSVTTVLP
GPR7 antag: blocks human GPR7 receptor signaling; GPR7-expressing cells, fluorescence antagonist assay; inhibition, % at 4.4 µM; actives 1.1% (n = 290,000); in the data active = inhibition above about 16%, passing the limit was not always enough;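 also: cells stimulated with the agonist NPW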
Target sequence (P48145 whole entry, looked up): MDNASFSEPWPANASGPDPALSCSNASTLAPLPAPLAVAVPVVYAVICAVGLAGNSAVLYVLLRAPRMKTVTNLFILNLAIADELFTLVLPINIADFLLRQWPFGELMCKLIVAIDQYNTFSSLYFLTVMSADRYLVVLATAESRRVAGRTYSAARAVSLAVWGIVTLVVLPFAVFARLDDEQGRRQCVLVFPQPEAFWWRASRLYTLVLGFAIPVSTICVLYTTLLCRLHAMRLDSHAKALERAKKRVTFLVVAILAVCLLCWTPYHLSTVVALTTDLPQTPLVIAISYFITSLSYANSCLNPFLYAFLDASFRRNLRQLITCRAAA
OX1R antag-2: antagonists of human orexin 1 receptor; CHO/OX1R cells, Fluo-8 calcium fluorescence, orexin A; actives 0.43% (n = 330,000); O43613; AID 434989; inhibition, % at 5 µM;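 active = inhibition above its plate's threshold, mean inhibition of all tested compounds on the plate plus 3 SD, cut at about 37% in these data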
Large screens that a line does not name were inactive; ! = a repeat was not active.

COc1ccccc1CN(Cc1nc2ccccc2c(=O)[nH]1)C(=O)Nc1ccc(C)cc1	none
CC(O)(c1ccccc1)C(c1ccccc1)C1CCCCN1 (stereo unspecified)	none
O=C(N[C@H](C(=O)N1CCC[C@H]1C(=O)NC1CCCC1)C1CCCCC1)c1ccco1	none (no result: CHO parental Ca, OX1R antag-1, GPR7 antag, OX1R antag-2)
Cc1ccc(C)c(NC(=O)[C@@H]2CCCN2S(=O)(=O)c2ccccc2F)c1	OX1R antag-1 42.8 (no result: GPR7 antag)
CC(=O)c1ccc(NC(=O)COC(=O)CCN2C(=O)c3cccc([N+](=O)[O-])c3C2=O)cc1	none
O=C(NC1CCCC1)C(c1ccncc1)N(Cc1ccccc1)C(=O)Cc1cccs1 (stereo unspecified)	none
COc1ccc(CN2CCN(C(=O)c3ccc(S(=O)(=O)N4CCCCCC4)cc3)CC2)cc1F	TAAR1 antag 58 (no result: CHO parental Ca, OX1R antag-1, GPR7 antag, OX1R antag-2)
CC1(C)CC(=O)C=C(c2ccc(COC(=O)c3ccc(Br)cc3)cc2)C1=O	none (no result: CHO parental Ca, OX1R antag-1, GPR7 antag, OX1R antag-2)
Cc1ccc(Oc2nnc(-c3cccs3)c3ccccc23)cc1C	CHO parental Ca 40
CCCn1c(SCC(=O)Nc2ccccc2-c2ccccc2)nnc1-c1ccoc1C	OX1R antag-1 58.9
CCO[C@H]1C[C@@H](c2ccc(CC)cc2)N(S(=O)(=O)c2ccc(C)cc2)C2CC(c3ccc(CC)cc3)N(S(=O)(=O)c3ccc(C)cc3)CC21 (stereo partly specified)	none (no result: CHO parental Ca, OX1R antag-1, GPR7 antag, OX1R antag-2)
CCc1nc2c(OCc3ccc(C(F)(F)F)cc3)cccn2c1N(C=O)Cc1ccc(OC)cc1	none (no result: CHO parental Ca, OX1R antag-1, GPR7 antag, OX1R antag-2)
NC(=O)/C(=C\c1ccc([N+](=O)[O-])o1)c1ccco1	none (no result: CHO parental Ca, OX1R antag-1, GPR7 antag, OX1R antag-2)
COc1ccc2nc(NC(=O)Nc3ccccc3)sc2c1	none
C=CCOC(=O)C(C#N)c1nc2ccccc2nc1N1CCN(c2ccccc2OC)CC1 (stereo unspecified)	TAAR1 antag 49
CC1(C)CC(=O)C=C(C#CC2CC2)C1	none (no result: CHO parental Ca, OX1R antag-1, GPR7 antag, OX1R antag-2)
COc1ccc(C(N)c2csc(Nc3ncccn3)n2)cc1 (stereo unspecified)	none (no result: CHO parental Ca, OX1R antag-1, GPR7 antag, OX1R antag-2)
Cn1cnc(S(=O)(=O)N2CCCCC2c2cc(C(=O)NCc3ccc(F)cc3)no2)c1 (stereo unspecified)	none (no result: CHO parental Ca, OX1R antag-1, GPR7 antag, OX1R antag-2)
CCc1nnc(N2C(=O)c3cccc4cccc(c34)C2=O)s1	OX1R antag-1 71
CC(C)(C)S(=O)(=O)N1C[C@H]2CC(=O)C(CCO)=C2[C@@H]1CCO	none (no result: CHO parental Ca, OX1R antag-1, GPR7 antag, OX1R antag-2)
COc1ccc(C(=O)Nc2cccc3ccccc23)cc1	none
c1ccc(Cn2cc(CSc3ccccc3)nn2)cc1	none (no result: GPR7 antag)
FC(F)(F)c1nc2nc(Cl)c(Cl)nc2n1CCCN1CCOCC1	none (no result: CHO parental Ca, OX1R antag-1, GPR7 antag, OX1R antag-2)
S=C(NCCc1ccc(Cl)cc1)Nc1ccc(Cl)cc1Cl	TAAR1 antag 49.5
COC(=O)Nc1nn(-c2ccc(Cl)cc2)c(=O)c(C#N)c1C	OX1R antag-1 59
COc1ccc(NS(=O)(=O)c2cc(N/C(=N\S(=O)(=O)c3ccccc3)c3ccc(F)cc3)ccc2Cl)cc1	GPR7 antag 34
COc1ccc(-c2c(C#N)c(SCc3c(C)noc3C)nc3c2C(=O)CC(C)(C)C3)cc1	none
COc1ccc(NS(=O)(=O)c2ccc(Cl)c(NC(=O)c3cccnc3Cl)c2)cc1	none
O=C(Nc1ccccc1F)C1CCCN1S(=O)(=O)c1ccc(Cl)cc1 (stereo unspecified)	OX1R antag-1 46 (no result: GPR7 antag)
CC(=O)Nc1cccc(NC(=O)CSc2ncc(-c3ccccc3)[nH]2)c1	OX1R antag-1 53
Cc1nc(Nc2ccc(Cl)c(Cl)c2)sc1C(=O)Nc1ccccc1	OX1R antag-1 69.0
CCC(=O)NC(=S)Nc1ccc(NC(=O)c2ccc(Br)o2)cc1	GPR7 antag 18.5
COc1cc(/C=C/C(=O)c2ccc(C)c([N+](=O)[O-])c2)cc(OC)c1O	TAAR1 ag 45
Cc1nn(Cc2c(F)c(F)c(F)c(F)c2F)c(C)c1NC(=O)c1cccc(COc2ccccc2Cl)c1	none
COc1ccc(CN2C(=O)CN(S(C)(=O)=O)CC2(C)C(=O)NCc2ccccc2)cc1OC (stereo unspecified)	none (no result: CHO parental Ca, OX1R antag-1, GPR7 antag, OX1R antag-2)
CCC(=O)OCCNc1cc(Sc2nc3ccccc3s2)c2nonc2c1[N+](=O)[O-]	CHO parental Ca 61, OX1R antag-1 52, OX1R antag-2 60
CC(C)NC(=O)N(C)C[C@H]1OCc2cn(nn2)CCCC(=O)N([C@H](C)CO)C[C@@H]1C	none (no result: CHO parental Ca, OX1R antag-1, GPR7 antag, OX1R antag-2)
OC(CNc1ccccc1)COc1ccc(OCC(O)CNc2ccccc2)cc1 (stereo unspecified)	CHO parental Ca 50
COc1cc2c(cc1OC(C)=O)CCCCC2=O	none (no result: CHO parental Ca, OX1R antag-1, GPR7 antag, OX1R antag-2)
c1ccc(COc2ncnc3c2ncn3CCCN2CCN(c3ncccn3)CC2)cc1	none (no result: CHO parental Ca, OX1R antag-1, GPR7 antag, OX1R antag-2)
Cc1ccc(OCc2cc(C(=O)N3CCC(Oc4cccnc4)CC3)no2)cc1C	none
Cc1ccc(C)c(-c2cc(C(=O)Nc3nccs3)c3ccccc3n2)c1	TAAR1 antag 51
COc1ccccc1C(=O)Nc1nc2ccc(S(C)(=O)=O)cc2s1	OX1R antag-1 41
O=C(/C=C/c1ccccc1)NC(=S)Nc1ccc(N2CCOCC2)cc1	TAAR1 antag 53.7
COc1ccccc1OCC(=O)Nc1cccc(-c2nnc(-c3ccco3)o2)c1	OX1R antag-1 45.7
Cc1ccc(S(=O)(=O)N2CCOCC2)c2nsnc12	OX1R antag-1 41
CCOC(=O)C1=CCC(c2ccccc2)N(S(C)(=O)=O)C1 (stereo unspecified)	none (no result: CHO parental Ca, OX1R antag-1, GPR7 antag, OX1R antag-2)
CCOC(=O)C(=O)N(C)c1c(CC)nc2c(OCc3ccc(OC(F)F)cc3)cccn12	none (no result: CHO parental Ca, OX1R antag-1, GPR7 antag, OX1R antag-2)
Cc1nc(NC(=O)c2ccccc2)sc1-c1csc(NCc2ccccc2)n1	none
CC(NC(=O)CSc1nnc(CC(=O)Nc2ccc(Cl)c(Cl)c2)n1C)c1ccccc1 (stereo unspecified)	TAAR1 ag 42
CCOc1ccc([C@@H]2CC=C(C(=O)O)[C@H](c3cccc(Cl)c3)N2S(=O)(=O)c2ccc(C)cc2)cc1	OX1R antag-1 55 (no result: GPR7 antag)
CCOc1[nH]n(-c2ccc(Cl)cc2)c(=O)c1C=Nc1ccc(Cl)cc1	CHO parental Ca 38.0
Cc1ccccc1CS(=O)(=O)c1nnc([C@H](Cc2ccccc2)NC(=O)OC(C)(C)C)o1	CHO parental Ca 50.8
CCCNC(=O)N[C@H]1C=C[C@H](CC(=O)NC2CCCCC2)O[C@@H]1CO	none (no result: CHO parental Ca, OX1R antag-1, GPR7 antag, OX1R antag-2)
CC(C)CCOC(=O)C[N+](C)(C)CCOC1CC2CCC1(C)C2(C)C (stereo unspecified)	GPR7 antag 19
COc1ccc(C=O)cc1COc1ccc2c(c1)OCO2	none (no result: CHO parental Ca, OX1R antag-1, GPR7 antag, OX1R antag-2)
Cc1cccc2cc(C3CC(c4ccco4)=NN3S(=O)(=O)c3ccccc3)c(Cl)nc12 (stereo unspecified)	none
COC(=O)C1CCN(S(=O)(=O)CCNC(=O)c2ccccc2)CC1	none (no result: CHO parental Ca, OX1R antag-1, GPR7 antag, OX1R antag-2)
COc1ccccc1CC(=O)N1CCN(c2ccccc2F)CC1	none

Screening results (PubChem BioAssay)
